Measured values collected from several papers.
Each line is one published result; the experiments were not run side by side.
Target: Homeodomain-interacting protein kinase 2 (HIPK2, Homo sapiens, UniProt Q9H2X6)

| SMILES | assay | conditions | endpoint | result |
| --- | --- | --- | --- | --- |
| COc1cc(/C=C/C(=O)CC(=O)/C=C/c2ccc(O)c(OC)c2)ccc1O | enzyme activity, inhibitor | 1 µM | activity vs control | 54% |
| O=C(O)c1ccc2c(c1)nc(Nc1cccc(F)c1)c1ccncc12 | enzyme activity, inhibitor, radiometric | 1 µM | remaining activity | -1% |
| O=C1Nc2ccc(Cl)cc2C1=Cc1cc(Cl)c(O)c(Cl)c1 | cell-free assay | 0.5 µM | remaining signal | 122% |
| O=C(O)c1ccc2c(c1)nc(NCc1ccccc1)c1ccncc12 | enzyme activity, inhibitor, radiometric | 1 µM | remaining activity | 51% |
| C[C@H](c1cccc(C#N)c1)n1cc(Cl)cc(C(N)=O)c1=N | cell-free assay, competition with immobilised ligand | 1 µM | remaining binding | 100% |
| N#CCCc1ccc2c(c1)-c1[nH]c3ccc([N+](=O)[O-])cc3c1CC(=O)N2 | cell-free assay | 0.5 µM | remaining signal | 106% |
| COc1cccc(CNC(=O)c2nc3scc(COCc4ccc(C(=O)O)cc4)c3c(=O)[nH]2)c1 | cell-free assay, competition with immobilised ligand | 1 µM | remaining binding | 72.9% |
| COc1cccc(CCNc2nc3cc(C(=O)O)ccc3c3cnccc23)c1 | enzyme activity, inhibitor, radiometric | 1 µM | remaining activity | 10% |
| CN1CCN(c2cnc3c(C4CCN(C(=O)c5ccc(OC(F)(F)F)cc5N)CC4)ncnc3c2)CC1 | cell-free assay, competition with immobilised ligand | 1 µM | remaining binding | 100% |
| O=C(O)c1ccc2c(c1)nc(NCCc1cccc(F)c1)c1ccncc12 | enzyme activity, inhibitor, radiometric | 1 µM | remaining activity | 4% |
| Cc1nc(N2CC[C@@H](O)C2)ncc1-c1cc(C(F)(F)F)cc2[nH]ncc12 | binding, competition with immobilised ligand | 1 µM | remaining binding | 74% |
| COc1cc2ncnc(Nc3ccc(Oc4ccccc4)c(C)c3C)c2cc1OC | enzyme activity, inhibitor | 1 µM | inhibition | 1% |
| CCCS(=O)(=O)Nc1ccc(F)c(C(=O)c2c[nH]c3ncc(-c4ccc(Cl)cc4)cc23)c1F | enzyme activity, inhibitor | 1 µM | inhibition | < 10% |
| O=C(O)c1ccc2c(c1)nc(NCCc1cccc(Cl)c1)c1ncncc12 | enzyme activity, inhibitor, radiometric | 1 µM | remaining activity | 36% |
| CCCCN(CCCC)C(=O)CN1C[C@H](c2cc(OC)c3c(c2)OCO3)[C@@H](C(=O)O)[C@@H]1CC(C)(C)CCC | cell-free assay, competition with immobilised ligand | 1 µM | remaining binding | 82.3% |
| CCN(CC)CCNC(=O)c1c(C)[nH]c(/C=C2\C(=O)Nc3ccc(F)cc32)c1C | enzyme activity, inhibitor | 0.3 µM | inhibition | 20% |
| COc1cccc(Nc2nc3cc(C(=O)O)ccc3c3cnccc23)c1 | enzyme activity, inhibitor, radiometric | 1 µM | remaining activity | 2% |
| Clc1ccc(Nc2nnc(Cc3ccncc3)c3ccccc23)cc1 | cell-free assay | 0.5 µM | remaining signal | 101% |
| CN(c1ncccc1CNc1nc(Nc2ccc3c(c2)CC(=O)N3)ncc1C(F)(F)F)S(C)(=O)=O | enzyme activity, inhibitor | 1 µM | inhibition | 85.7% |
| Nc1ncnc2occ(-c3ccc(NC(=O)Nc4cc(C(F)(F)F)ccc4F)cc3)c12 | cell-free assay, inhibitor | 20 µM | remaining signal | 0.05% |
| O=C(O)c1ccc2c(c1)nc(Nc1ccc3ccccc3c1)c1ncncc12 | enzyme activity, inhibitor, radiometric | 1 µM | remaining activity | -3% |
| CN([C@@H]1CCc2c(CC(=O)O)c3ccccc3n2C1)S(=O)(=O)c1ccc(F)cc1 | cell-free assay, competition with immobilised ligand | 1 µM | remaining binding | 100% |
| Cc1ccc(Nc2nccc(N(C)c3ccc4c(C)n(C)nc4c3)n2)cc1S(N)(=O)=O | enzyme activity, inhibitor | 10 µM | inhibition | 21% |
| CC(=O)N1CCC(c2ccc(C(=O)NC3=NCCN3)cc2C(F)(F)F)CC1 | cell-free assay, competition with immobilised ligand | 1 µM | remaining binding | 100% |
| COc1cc(-c2cc(-c3ccc(N4CCNCC4)cc3)cnc2C)cc(OC)c1OC | enzyme activity, inhibitor | 0.1 µM | inhibition | 1% |
| O=C(O)c1ccc2c(c1)nc(Nc1ccccc1)c1ccncc12 | enzyme activity, inhibitor, radiometric | 1 µM | remaining activity | 10% |
| CNC(=O)Nc1ccc2c(c1)[C@@]1(CC2)OC(=O)N(CC(=O)N(Cc2ccc(F)cc2)[C@@H](C)C(F)(F)F)C1=O | cell-free assay, competition with immobilised ligand | 1 µM | remaining binding | 78% |
